Test results reported in PMC4543588 (European journal of medicinal chemistry, 2015).
Ends that are not written are not given here.

Key:
[1] = target: human NMU2 (Homo sapiens, UniProt Q9GZQ4); test: cellular calcium signaling assay, HEK293 cells expressing recombinant human NMU2; type: cell-based
Summary of the method: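 HEK293 cells stably expressing human NMU2 were grown to ~90% confluence on poly-D-lysine, loaded 45 min at 37 °C with 2 μM fluo-4-AM in Krebs'-HEPES-BSA (pH 7.4), then equilibrated 5 min. After ligand addition, fluorescence (ex 485/em 520 nm) was read at 0.5 s intervals. Maximal [Ca2+]i change was fitted by four-parameter logistic for EC50. Emax given as % hNmU Emax; mean ± SEM, n≥4.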

[2] = target: T1, human NMU1 (Homo sapiens, UniProt Q9HB89); test: cellular calcium signaling assay, HEK293 cells expressing recombinant human NMU1; type: cell-based
T1 sequence (Q9HB89 1-426): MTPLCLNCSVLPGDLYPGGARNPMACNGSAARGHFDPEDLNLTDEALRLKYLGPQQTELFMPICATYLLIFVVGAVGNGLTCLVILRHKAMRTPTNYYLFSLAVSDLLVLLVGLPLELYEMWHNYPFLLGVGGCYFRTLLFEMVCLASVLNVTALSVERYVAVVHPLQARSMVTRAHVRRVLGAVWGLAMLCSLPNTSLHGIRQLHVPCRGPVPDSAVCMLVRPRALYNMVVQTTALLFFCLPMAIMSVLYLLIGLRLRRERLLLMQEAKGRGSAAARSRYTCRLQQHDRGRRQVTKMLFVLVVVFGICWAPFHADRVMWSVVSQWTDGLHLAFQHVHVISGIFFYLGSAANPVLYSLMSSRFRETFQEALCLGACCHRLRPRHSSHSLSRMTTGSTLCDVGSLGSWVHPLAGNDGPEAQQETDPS
Summary of the method: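 HEK293 cells stably expressing human NMU1, grown to ~90% confluence on poly-D-lysine, loaded 45 min at 37 °C with 2 μM fluo-4-AM in Krebs'-HEPES/0.1% BSA (pH 7.4), then equilibrated 5 min. Ligand added; fluorescence (ex 485/em 520 nm) read every 0.5 s. […] Four-parameter logistic fit gave EC50; Emax as % hNmU; n≥4.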

[3] = water solubility; type: physicochemical
[4] = system: lysophosphatidic acid (LPA); test: LPA levels in plasma of chronically treated DIO mice; type: in vivo, mouse; settings: 1603 nmoles/kg; every 2 or 4 (NM4A) or 7 days (NM4-C16) for 21 days
Summary of the method: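 Ad libitum-fed male DIO C57BL/6 mice on a 60% kcal-fat diet (n=8/group) received s.c. vehicle or test compound in a phospholipid-based delivery system, 30 min before dark onset. Dosing was 1603 nmoles/kg every 2 or 4 days (2.2 mg/kg) or every 7 days (2.6 mg/kg) for 21 days. Plasma (100 μL) underwent solid-phase extraction and drying at 30–37 °C, then methanol reconstitution. 18:1, 18:2 and 20:4 LPA were quantified by LC-ESI-MS/MS.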

[5] = body distribution analysis in chronically treated DIO mice; type: in vivo, mouse; settings: 2.2 mg/kg every 2 days for 28 days
Summary of the method: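 Male DIO C57BL/6 mice were given test compound chronically at 2.2 mg/kg (1603 nmoles/kg) every 2 days for 28 days, then killed. Organs and tissues were harvested, weighed and homogenised in 4 volumes of DMSO/ACN (1:1) with 0.1% TFA, then spun 10 min at 13000 rpm. Supernatants were analysed by triple-quadrupole LC/MS with a methylated analog as internal standard.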

[6] = cited from earlier work
[7] = s.c. injection ref 39; cited from earlier work

Chain of human NMU2 (Q9GZQ4 whole entry): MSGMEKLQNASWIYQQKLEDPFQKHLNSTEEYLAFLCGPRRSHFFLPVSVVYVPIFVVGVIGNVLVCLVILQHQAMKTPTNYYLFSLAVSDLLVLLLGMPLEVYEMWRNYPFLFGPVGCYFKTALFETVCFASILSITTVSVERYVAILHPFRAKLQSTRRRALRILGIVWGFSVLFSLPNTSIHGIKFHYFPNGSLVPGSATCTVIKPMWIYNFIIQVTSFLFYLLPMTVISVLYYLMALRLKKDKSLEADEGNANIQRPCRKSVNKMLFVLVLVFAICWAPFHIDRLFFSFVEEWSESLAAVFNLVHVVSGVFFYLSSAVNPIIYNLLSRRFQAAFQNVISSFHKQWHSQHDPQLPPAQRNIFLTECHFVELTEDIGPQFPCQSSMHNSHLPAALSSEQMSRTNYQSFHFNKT

Compound | NMU2 Emax at 10 μM as % hNmU Emax [1] [% hNmU Emax] | NMU1 Emax at 10 μM as % hNmU Emax [2] [% hNmU Emax] | also measured
X(C-Ahx -FL- Phe -Arg- Pro-R-Asn-Ahx-C) [NM11] | 60.6±11.6 | 33.7±0.2 | –
Pal-Aib -FL- Phe-N^MeR- Pro-R-N^MeN [NM31] | 17.9±1.5 | 13.8±2.0 | –
CCCCCCCCCCCCCCCCNC(=O)CNCC(=O)NC(C)(C)C(=O)N[C@@H](Cc1ccccc1)C(=O)N[C@@H](CC(C)C)C(=O)N[C@@H](Cc1ccccc1)C(=O)N[C@@H](CCCNC(=N)N)C(=O)N1CCC[C@H]1C(=O)N[C@@H](CCCNC(=N)N)C(=O)N[C@@H](CC(N)=O)C(N)=O [NM4A, Ida^NHPal-Aib -FL- Phe -Arg- Pro-R-Asn] | – | – | water solubility [3]: limited water solubility; plasma levels of LPA [4]: does not increase plasma levels of LPA; body distribution [5]: highest content of NM4A was detected in the plasma
X(C-Ahx -FL- Phe -Arg- Tic-R-Asn-Ahx-C) [NM13] | 39.3±8.8 | 60.4±13.8 | –
X(C-Ahx -FL- Phe -Arg- Oic-R-Asn-Ahx-C) [NM12] | 70.0±6.0 | 30.00±6.0 | –
Pal-Aib -FL- Phe -Arg- Pro-R-Asn-Aib [NM6] | 60.7±12.1 | 40.6±2.2 | –
semaglutide | – | – | plasma half-life [6]: 160 h
NmU: endogenous peptide neuromedin U (FRVDEEFQSPFASQSRGYFLFRPRN-NH2; ends and bridges not checked; UniProt P48645 142-166, looked up) | – | – | half-life after subcutaneous (s.c.) injection [7]: less than 5 min

Now from value to compound, other results behind:

NMU2 Emax at 10 μM as % hNmU Emax [1] [% hNmU Emax] | NMU1 Emax at 10 μM as % hNmU Emax [2] [% hNmU Emax] | Compound | also measured
15.2±3.8 | 19.1±1.2 | Pal-Aib -FL- N^MeF -Arg- Pro-R-N^MeN [NM32] | –
67.0±16.5 | 22.9±3.8 | Pal-Aib -FL- N^MeF -Arg- Pro-R-N^MeN [NM35] | –
28.6±7.9 | 15.9±6.6 | Pal-Aib -FL- α^MeF -Arg- Pro-R-N^MeN [NM36] | –
19.2±2.0 | 20.6±1.9 | Pal-Aib -FL- α^MeF -Arg- Pro-R-N^MeN [NM33] | –
18.4±3.2 | 19.6±3.2 | Pal-Aib -FL- Phe-N^MeR- Pro-R-N^MeN [NM34] | –
